Converted amounts (≈) assume the structure as drawn. The source made the active and inactive calls. The rule behind the calls is not given here.
How the values were obtained:
A549 = experiment: Cytotoxicity against human A549 cells; assay type: functional, cell-based
MCF7 = experiment: Cytotoxicity against human MCF7 cells; assay type: functional, cell-based
Toxicity in brine shrimp = assay type: organism-based; details: artemia, in vivo
KB = experiment: Cytotoxicity against human KB cells; assay type: functional, cell-based
SK-MEL-30 = experiment: Cytotoxicity against human SK-MEL-30 cells; assay type: functional, cell-based
Leishmania donovani [1] = experiment: Antileishmanial activity against extracellular Leishmania donovani LV9 infected in C57BL/10ScSn mouse bone marrow-derived macrophages; assay type: functional; details: LV9, read-out: ED50
Leishmania major = experiment: Antileishmanial activity against promastigotes of Leishmania major LV39 infected in C57BL/10ScSn mouse bone marrow-derived macrophages; assay type: functional, organism-based
Method in brief: (§1)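 Promastigotes of L. donovani LV9, L. infantum D.SCH (isolated 1995 from an infant visceral leishmaniasis case), L. enriettii and L. major LV39, grown at 25 °C, 5% CO2, humidified, and passaged every 3-4 days. Stocks were kept by animal passage (not L. infantum) and cryopreserved in liquid nitrogen.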

Leishmania infantum = experiment: Antileishmanial activity against promastigotes of Leishmania infantum D.SCH infected in C57BL/10ScSn mouse bone marrow-derived macrophages; assay type: functional, organism-based
Method in brief: as §1

Leishmania enriettii = experiment: Antileishmanial activity against promastigotes of Leishmania enriettii infected in C57BL/10ScSn mouse bone marrow-derived macrophages; assay type: functional; details: read-out: ED50
[2] = Cytotoxicity against C57BL/10ScSn mouse bone marrow-derived macrophages; assay type: cell-based, Macrophage
Leishmania donovani [3] = experiment: Antileishmanial activity against intracellular Leishmania donovani LV9 infected in C57BL/10ScSn mouse bone marrow-derived macrophages; assay type: functional; details: LV9, read-out: ED50

## C/C=C\C(=O)O[C@@H]1[C@@H](O)[C@H]2O[C@@H]3C=C(C)C(=O)C[C@]3(C)[C@]1(C)[C@]21CO1 [TRICHOTHECINOL A]
A549; a549
  EC50: 0.021 µg/mL (≈ 0.0603 µM)
MCF7; mcf7
  EC50: 0.014 µg/mL (≈ 0.0402 µM)
Toxicity in brine shrimp
  LC50: 0.52 µg/mL (≈ 1.49 µM)
KB; kb
  EC50: 0.014 µg/mL (≈ 0.0402 µM)
SK-MEL-30; sk-mel-30
  EC50: 0.013 µg/mL (≈ 0.0373 µM)

## CC1=C[C@]23O[C@@H]4CC[C@](C)([C@@]2(C)CC1=O)[C@]4(CO)O3 [LOUKACINOL B]
A549; Homo sapiens, A549
  EC50: 15.2 µg/mL (≈ 57.5 µM)
MCF7; Homo sapiens, MCF7
  EC50: 13.3 µg/mL (≈ 50.3 µM)
KB; Homo sapiens, KB
  EC50: 11.8 µg/mL (≈ 44.6 µM)
SK-MEL-30; Homo sapiens, SK-MEL-30
  EC50: 13.6 µg/mL (≈ 51.5 µM)

## CC(=O)OC[C@]12O[C@]34C=C(C)C(=O)C[C@]3(C)[C@@]1(C)[C@H](O)C[C@H]2O4 [13-ACETOXYLOUKACINOL A]
A549; Homo sapiens, A549
  EC50: 26.6 µg/mL (≈ 82.5 µM)
MCF7; Homo sapiens, MCF7
  EC50: 15.9 µg/mL (≈ 49.3 µM)
KB; Homo sapiens, KB
  EC50: 13.6 µg/mL (≈ 42.2 µM)
SK-MEL-30; Homo sapiens, SK-MEL-30
  EC50: 18 µg/mL (≈ 55.8 µM)

## C/C=C\C(=O)O[C@@H]1C[C@H]2O[C@@H]3C=C(C)C(=O)C[C@]3(C)[C@]1(C)[C@]21CO1 [TRICHOTHECIN]
A549; a549
  EC50: 16 µg/mL (≈ 48.1 µM)
MCF7; mcf7
  EC50: 19 µg/mL (≈ 57.2 µM)
Toxicity in brine shrimp
  LC50: 2.2 µg/mL (≈ 6.62 µM)
KB; kb
  EC50: 35 µg/mL (≈ 105 µM)
SK-MEL-30; sk-mel-30
  EC50: 14 µg/mL (≈ 42.1 µM)

## CC1=C[C@H]2O[C@@H]3C[C@@H](O)[C@](C)([C@@]2(C)CC1=O)[C@]31CO1 [TRICHOTHECOLONE]
A549; a549
  EC50: 7.1 µg/mL (≈ 26.9 µM)
MCF7; mcf7
  EC50: 10.6 µg/mL (≈ 40.1 µM)
KB; kb
  EC50: 10.6 µg/mL (≈ 40.1 µM)
SK-MEL-30; sk-mel-30
  EC50: 8.6 µg/mL (≈ 32.5 µM)

## C/C=C\C(=O)O[C@@H]1[C@@H](O)[C@H]2O[C@@H]3C=C(C)CC[C@]3(C)[C@]1(C)[C@]21CO1 [8-DIHYDROTRICHOTHECINOL A]
A549; a549
  EC50: 0.11 µg/mL (≈ 0.329 µM)
MCF7; mcf7
  EC50: 0.11 µg/mL (≈ 0.329 µM)
KB; kb
  EC50: 0.1 µg/mL (≈ 0.299 µM)
SK-MEL-30; sk-mel-30
  EC50: 0.11 µg/mL (≈ 0.329 µM)

## C=C[C@]1(C)CC[C@]2(C)[C@@H](C1)C(=O)[C@@H](O)[C@@H]1[C@]3(C)CCC[C@@]12OC3=O
Leishmania donovani [1]
  EC50: 10.3 µg/mL (≈ 31 µM)
Leishmania major
  Activity: inactive
Leishmania infantum
  Activity: inactive
Leishmania enriettii
  EC50: > 50 µg/mL
[2]
  CC50: 19.5 µg/mL (≈ 58.7 µM)
Leishmania donovani [3]
  EC50: 37.2 µg/mL (≈ 112 µM)

## CC1=C[C@]23O[C@@H]4C[C@@H](O)[C@](C)([C@@]2(C)CC1=O)[C@]4(CO)O3 [LOUKACINOL A]
A549; Homo sapiens, A549
  EC50: 21.4 µg/mL (≈ 76.3 µM)
MCF7; Homo sapiens, MCF7
  EC50: 15.8 µg/mL (≈ 56.4 µM)
KB; Homo sapiens, KB
  EC50: 13.9 µg/mL (≈ 49.6 µM)
SK-MEL-30; Homo sapiens, SK-MEL-30
  EC50: 16.4 µg/mL (≈ 58.5 µM)

Reference: ChEMBL document CHEMBL1155655 (2000)
